Assay type in all cases: functional
The subject of assay [1] is Escherichia coli. Nature of the assay: Antibacterial activity against ESBL-producing Escherichia coli isolate by broth microdilution method. In outline:
(§1)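 Clinical E. coli isolates from Canadian ICUs (CAN-ICU), one per patient and site, genotypically confirmed ESBL or acquired AmpC producers. AmpC groups (EBC, DHA, FOX, CIT) were typed by multiplex PCR and sequencing. Isolates were stored at −80°C in skim milk and subcultured twice from frozen stock. MICs were determined in triplicate by CLSI broth microdilution.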
On the technique in general: Broth dilution looks for growth in wells or tubes with falling amounts of substance.

Assay [2] relates to Escherichia coli. Nature of the assay: Antibacterial activity against AmpC-producing Escherichia coli isolate by broth microdilution method. In outline: as §1
Assay [3] has as its system Escherichia coli. Briefly: Antibacterial activity against ESBL-producing Escherichia coli assessed as resistant isolates by broth microdilution method. In outline: (§2)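 ICU clinical E. coli isolates, with ESBL or acquired AmpC genotype confirmed (AmpC families by multiplex PCR and sequencing), were stored at −80°C in skim milk and subcultured twice from frozen stock. MICs were determined in triplicate by CLSI broth microdilution. The panel included ampicillin, piperacillin-tazobactam, ceftriaxone, cefepime, cefoxitin, gentamicin, fluoroquinolones, carbapenems, doxycycline, tigecycline and trimethoprim-sulfamethoxazole.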

Assay [4] concerns Escherichia coli. Nature of the assay: Antibacterial activity against AmpC-producing Escherichia coli assessed as resistant isolates by broth microdilution method. In outline:
as §2

Assay [5] deals with Escherichia coli. Briefly: Antibacterial activity against AmpC-producing Escherichia coli assessed as sensitive isolates by broth microdilution method. The gist of the method:
as §1

Assay [6] has as its system Escherichia coli. Nature of the assay: Antibacterial activity against ESBL-producing Escherichia coli assessed as sensitive isolates by broth microdilution method. In outline: as §1
Assay [7] has as its system Escherichia coli. Nature of the assay: Antibacterial activity against ESBL-producing Escherichia coli isolate by broth microdilution method in presence of Tazobactam. In outline:
as §1

Assay [8] relates to Escherichia coli. Briefly: Antibacterial activity against ESBL-producing Escherichia coli assessed as sensitive isolates by broth microdilution method in presence of Tazobactam. In outline:
as §1

In assay [9] the test system is Escherichia coli. Briefly: Antibacterial activity against ESBL-producing Escherichia coli assessed as resistant isolates by broth microdilution method in presence of Tazobactam. The gist of the method: as §2
Assay [10] relates to Escherichia coli. Nature of the assay: Antibacterial activity against AmpC-producing Escherichia coli isolate by broth microdilution method in presence of Tazobactam. The gist of the method: as §1
For assay [11], the system named is Escherichia coli. Briefly: Antibacterial activity against AmpC-producing Escherichia coli assessed as sensitive isolates by broth microdilution method in presence of Tazobactam. In outline: as §1

Converted amounts (≈) assume the structure as drawn.

On to `CC1(C)S[C@@H]2[C@H](NC(=O)[C@H](N)c3ccccc3)C(=O)N2[C@H]1C(=O)O` [AMPICILLIN], for which, in the assay on Escherichia coli [1], the MIC is > 256 µg/mL, the MIC50 was > 256 µg/mL and the MIC90 is > 256 µg/mL. In addition, in the assay on Escherichia coli [2], the MIC was > 256 µg/mL, the MIC50 was > 256 µg/mL and the MIC90 was > 256 µg/mL. Besides, the Activity in the assay on Escherichia coli [3] is 100%. Besides, the Activity in the assay with Escherichia coli [4] is given as 100%.

Turning to `CO/N=C(\C(=O)N[C@@H]1C(=O)N2C(C(=O)[O-])=C(C[N+]3(C)CCCC3)CS[C@H]12)c1csc(N)n1` [CEFEPIME], the Activity in the assay on Escherichia coli [5] was found to be 100%; in the assay on Escherichia coli [6] it was 50%; with Escherichia coli [3], 11.1%. The MIC50 in the assay with Escherichia coli [1] was 8 µg/mL (≈ 16.6 µM); against Escherichia coli [2], ≤ 1 µg/mL. For the same molecule, the MIC90 in the assay on Escherichia coli [1] is 32 µg/mL (≈ 66.6 µM); against Escherichia coli [2], ≤ 1 µg/mL. Besides, the MIC in the assay on Escherichia coli [2] was ≤ 1 µg/mL.

As to `CO[C@@]1(NC(=O)Cc2cccs2)C(=O)N2C(C(=O)O)=C(COC(N)=O)CS[C@@H]21` [CEFOXITIN], the Activity is 61.1% with Escherichia coli [6], 16.7% in the assay with Escherichia coli [3] and 100% in the assay with Escherichia coli [4]. For the same molecule, the MIC50 was 8 µg/mL (≈ 18.7 µM) against Escherichia coli [1] and 256 µg/mL (≈ 599 µM) in the assay with Escherichia coli [2]. The MIC90 in the assay on Escherichia coli [1] was 32 µg/mL (≈ 74.9 µM); against Escherichia coli [2] it was > 256 µg/mL.

Turning to `CO/N=C(\C(=O)N[C@@H]1C(=O)N2C(C(=O)O)=C(CSc3nc(=O)c(O)nn3C)CS[C@H]12)c1csc(N)n1` [CEFTRIAXONE], the Activity with Escherichia coli [5] stood at 44.4%; with Escherichia coli [6] it was 5.6%; with Escherichia coli [3], 83.3%; with Escherichia coli [4], 11.1%. Besides, the values for the MIC50 in the assay with Escherichia coli [1] and in the assay on Escherichia coli [2] were 128 µg/mL (≈ 231 µM) and 16 µg/mL (≈ 28.9 µM), respectively. Also, the MIC90 in the assay on Escherichia coli [1] is > 256 µg/mL; against Escherichia coli [2] it was 64 µg/mL (≈ 115 µM).

Consider `O=C(O)c1cn(C2CC2)c2cc(N3CCNCC3)c(F)cc2c1=O` [CIPROFLOXACIN], for which the Activity with Escherichia coli [5] was 85.2%; in the assay on Escherichia coli [6] it was 16.7%; in the assay with Escherichia coli [3], 83.3%; in the assay with Escherichia coli [4], 11.1%. Also, the MIC50 was > 16 µg/mL against Escherichia coli [1] and ≤ 0.06 µg/mL against Escherichia coli [2]. For the same molecule, the MIC90 against Escherichia coli [1] and in the assay with Escherichia coli [2] was > 16 µg/mL throughout.

`C[C@H]1c2cccc(O)c2C(=O)C2=C(O)[C@]3(O)C(=O)C(C(N)=O)=C(O)[C@@H](N(C)C)[C@@H]3[C@@H](O)[C@@H]21.O` [DOXYCYCLINE]: the Activity in the assay on Escherichia coli [5] is 66.7%; in the assay on Escherichia coli [6], 61.1%; in the assay on Escherichia coli [3] it was 33.3%; in the assay on Escherichia coli [4] it was 18.5%. For the same molecule, the MIC50 with Escherichia coli [1] worked out at 4 µg/mL; against Escherichia coli [2] it was 2 µg/mL. For the same molecule, the MIC90 in the assay with Escherichia coli [1] and against Escherichia coli [2] was 64 µg/mL each time.

In the case of `C[C@@H](O)[C@H]1C(=O)N2C(C(=O)O)=C(S[C@@H]3CN[C@H](C(=O)Nc4cccc(C(=O)O)c4)C3)[C@H](C)[C@H]12` [ERTAPENEM], the Activity in the assay on Escherichia coli [5] and in the assay with Escherichia coli [6] was 100% each time. Moreover, the MIC50 in the assay with Escherichia coli [1] and in the assay on Escherichia coli [2] was 0.12 µg/mL (≈ 0.252 µM) each time. Also, the figures for the MIC90 against Escherichia coli [1] and against Escherichia coli [2] were 0.25 µg/mL (≈ 0.526 µM) and 0.5 µg/mL (≈ 1.05 µM), respectively.

Consider `C[C@H]1COc2c(N3CCN(C)CC3)c(F)cc3c(=O)c(C(=O)O)cn1c23.C[C@H]1COc2c(N3CCN(C)CC3)c(F)cc3c(=O)c(C(=O)O)cn1c23.O` [LEVOFLOXACIN], for which the Activity in the assay on Escherichia coli [5] is on record as 88.9%; with Escherichia coli [6] it was 16.7%; in the assay with Escherichia coli [3], 83.3%; in the assay on Escherichia coli [4], 26.6%. The MIC50 against Escherichia coli [1] was 16 µg/mL; in the assay on Escherichia coli [2] it was ≤ 0.06 µg/mL. Besides, the figures for the MIC90 against Escherichia coli [1] and in the assay with Escherichia coli [2] were 32 µg/mL and 16 µg/mL, respectively.

As for `C[C@@H](O)[C@H]1C(=O)N2C(C(=O)O)=C(S[C@@H]3CN[C@H](C(=O)N(C)C)C3)[C@H](C)[C@H]12` [MEROPENEM], the Activity with Escherichia coli [5] worked out at 100%. The Activity with Escherichia coli [6] came to 100%. Moreover, in the assay with Escherichia coli [1], the MIC was ≤ 0.12 µg/mL, the MIC50 was ≤ 0.12 µg/mL and the MIC90 was ≤ 0.12 µg/mL. In addition, in the assay on Escherichia coli [2], the MIC is ≤ 0.12 µg/mL, the MIC50 was ≤ 0.12 µg/mL and the MIC90 is ≤ 0.12 µg/mL.

Take `CCN1CCN(C(=O)N[C@@H](C(=O)N[C@@H]2C(=O)N3[C@@H]2SC(C)(C)[C@@H]3C(=O)O)c2ccccc2)C(=O)C1=O` [PIPERACILLIN]: the MIC50 with Escherichia coli [7] and in the assay with Escherichia coli [10] was 2 µg/mL throughout. Also, the MIC90 in the assay on Escherichia coli [7] and in the assay with Escherichia coli [10] was 8 µg/mL each time. Besides, the Activity in the assay with Escherichia coli [8] was determined as 94.4%; in the assay with Escherichia coli [9] it was 5.6%; in the assay on Escherichia coli [11], 100%.

In the case of `CN(C)c1cc(NC(=O)CNC(C)(C)C)c(O)c2c1C[C@H]1C[C@H]3[C@H](N(C)C)C(O)=C(C(N)=O)C(=O)[C@@]3(O)C(O)=C1C2=O` [TIGECYCLINE], the Activity in the assay on Escherichia coli [5] and in the assay with Escherichia coli [6] was 100% each time. For the same molecule, the MIC50 was determined as 0.5 µg/mL (≈ 0.854 µM) against Escherichia coli [1] and 0.25 µg/mL (≈ 0.427 µM) against Escherichia coli [2]. In addition, the results for the MIC90 against Escherichia coli [1] and in the assay with Escherichia coli [2] were 1 µg/mL (≈ 1.71 µM) and 0.5 µg/mL (≈ 0.854 µM), respectively.

With GENTAMICIN, the Activity with Escherichia coli [5] was determined as 88.9%; in the assay on Escherichia coli [6], 66.7%; in the assay with Escherichia coli [3], 27.8%; in the assay with Escherichia coli [4], 3.7%. The results for the MIC50 against Escherichia coli [1] and against Escherichia coli [2] were 1 µg/mL and < 0.25 µg/mL, respectively. Moreover, the MIC90 in the assay with Escherichia coli [1] is 16 µg/mL; against Escherichia coli [2] it was 8 µg/mL.

The term MIC denotes the smallest concentration in the dilution series that meets the test's criterion for growth inhibition. The low end stands for greater potency, the high end for weaker potency. One may read the MIC50 as an inhibitory concentration at the 50% level, which refers to growth in some studies and to a panel of isolates in others. As a reminder, the MIC90 is an inhibitory concentration at the 90% level, which refers to growth in some studies and to a panel of isolates in others.

The values above are taken from ChEMBL document CHEMBL1275413, “Comparison of antimicrobial resistance profiles among extended-spectrum-beta-lactamase-producing and acquired AmpC beta-lactamase-producing Escherichia coli isolates from Canadian intensive care units” (2008).
